Shown are actives, neighbours in structure and some others; about 2.9% of the full set was active somewhere.
TRPC6 inhibitor = mouse TRPC6 channel inhibition; B-score at 10 µM; AID 2553; hit rate 1.1% among 310,000; HEK293-TRPC6, membrane potential dye, ACh-evoked depolarization; stronger effect = lower value;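 active = B-score under library mean minus 3 SD, initial fluorescence not abnormally high, positive integrated signal ratio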;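 note: B-score derived from integrated fluorescence ratio over the kinetic read; more negative B-score means stronger inhibition of depolarization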
TRPC4 act = TRPC4 (mouse) channel activation; HEK293 TRPC4beta/mu-opioid, Fluo4 calcium fluorescence; stronger effect = higher value; Q9QUQ5; AID 2237; B-score at 10 µM; hit rate 0.49% among 310,000;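 active = B-score above 5 SD of library B-scores, and initial fluorescence ratio not above library mean plus 5 SD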;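 note: positive B-score marks a calcium rise read as TRPC4 activation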
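Assay system: HEK293 stable line with TRPC4beta plus mu-opioid receptor; schedule: 45 min room-temperature Fluo4 loading, 110 s read; technique: kinetic Fluo4 calcium fluorescence; evaluation: integrated baseline-normalised fluorescence ratio, converted to per-well B score; controls: buffer (low) and maximal DAMGO (high)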
TRPC4 potent = allosteric potentiators of mouse TRPC4 channel; HEK293 TRPC4beta/mu-opioid, DAMGO EC20, Fluo-4 Ca2+ flux; stronger effect = higher value; B-score at 10 µM; hit rate 0.42% among 310,000; AID 2227;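 active = B-score of calcium response area above 5 SD of library B-scores, with initial fluorescence ratio within 5 SD of library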;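 note: B-score of integrated fluorescence ratio over time as area under calcium response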
TRPC4 block = TRPC4 (mouse) channel inhibition | B-score at 10 µM | HEK293 TRPC4beta/mu-opioid, DAMGO-evoked Fluo4 calcium flux; stronger effect = lower value | hit rate 0.39% among 300,000;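 active = B-score over 3 SD under the library average, no early fluorescence shift, positive overall ratio signal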
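Assay system – HEK293 line stably carrying TRPC4beta and mu-opioid receptor · Doses – single dose · Detection – Fluo4 calcium-dye fluorescence, kinetic read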
TRPC6 act = activators of mouse TRPC6 channel | Q61143 | HEK293-TRPC6 membrane potential dye fluorescence; stronger effect = higher value | B-score at 10 µM | hit rate 0.13% among 310,000;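 active = B-score of the integrated fluorescence ratio above library mean plus 3 SD, and starting fluorescence ratio within library mean plus 5 SD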;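 note: higher score means more depolarization so channel activation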
Kir21 inh = inhibitors of mouse Kir2.1 inward-rectifier potassium channel | HEK293-Kir2.1, FluxOR thallium flux fluorescence; stronger effect = lower value | B-score at 10 µM | P35561 | hit rate 0.85% among 310,000;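 active = fluorescence ratio B-score at or below minus 3 SD of library scores, with starting-brightness B-score within 2 SD, cut at about -4.2 in these data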;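 note: channel flux triggered by added potassium and thallium sulfate stimulus; B-score of peak minus minimum fluorescence over baseline after thallium stimulus; more negative B-score means stronger Kir2.1 block with less thallium influx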
Target sequence (P35561 whole entry, looked up): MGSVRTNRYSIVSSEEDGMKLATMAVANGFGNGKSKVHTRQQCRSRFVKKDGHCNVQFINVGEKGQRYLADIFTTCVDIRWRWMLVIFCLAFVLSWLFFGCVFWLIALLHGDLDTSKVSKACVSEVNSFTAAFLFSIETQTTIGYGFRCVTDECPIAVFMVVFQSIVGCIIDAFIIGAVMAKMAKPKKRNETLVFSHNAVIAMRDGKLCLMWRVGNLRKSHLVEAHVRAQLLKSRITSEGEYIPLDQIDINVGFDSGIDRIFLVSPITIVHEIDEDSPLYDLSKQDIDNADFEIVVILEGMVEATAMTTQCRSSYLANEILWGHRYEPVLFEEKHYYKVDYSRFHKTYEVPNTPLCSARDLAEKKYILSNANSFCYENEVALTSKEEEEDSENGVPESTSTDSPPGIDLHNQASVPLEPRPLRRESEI
* marks the source's active call; other numbers are inactive results; i = inactive.

SMILES | TRPC6 inhibitor | TRPC4 act | TRPC4 potent | TRPC4 block | TRPC6 act | Kir21 inh
COc1ccc(Sc2ccccc2CN(C)C)cc1OC | i | i | i | i | i | -2
C/C(=N\NC(=S)NC(C)C)c1cccc([N+](=O)[O-])c1 | i | i | i | i | i | -0.27
CNCCCOc1ccc2c(c1)CCC2 | i | 80* | 20* | i | i | 2.1
CN(C)CC(=O)N1c2ccccc2Sc2ccc(Cl)cc21 | i | i | i | i | i | -1.7
CC(=O)Nc1ccc(S(=O)(=O)N2CCN(c3nc(NC4CCCC4)c4ccccc4n3)CC2)cc1 | i | i | i | i | i | -1.7
Cc1cc(N2CCCC2)c(F)cc1/C=C\[N+](=O)[O-] | i | i | i | i | i | -7.7*
COc1ccc(OC(C)C(=O)NCCC2=CCCCC2)cc1 (stereo unspecified) | i | i | i | i | i | -6.4*
COc1cc2c(cc1Cl)/C(=C\CCN(C)C)c1ccccc1S2 | i | i | i | i | i | -11*
CC(=O)Nc1ccc(NC(=O)CSc2nnc(-c3cccs3)n2N)cc1 | i | i | i | i | i | 2.8
Cc1ccc(C)c(N(C(=O)c2snc(C(N)=O)c2N)C(C(=O)NCC2CCCO2)c2ccc(C)o2)c1 (stereo unspecified) | i | i | i | -7* | i | -0.15
Oc1cccc(C(O)CNCc2ccc(-c3ccccc3)cc2)c1 (stereo unspecified) | i | i | i | i | i | -7.8*
Cc1ccc2cc(C#N)c(N3CCCC3)nc2c1C | i | i | i | i | i | 2
Clc1ccc(OCCCN2CCCC2)cc1Cl | i | i | 11* | i | i | -0.14
Cc1ccc(/C=N\NC(=O)C2COc3cc4ccccc4cc3O2)o1 (stereo unspecified) | i | 112* | i | i | i | 0.11
NCCc1c(-c2ccccc2)n(-c2ccccc2)c2ccccc12 | i | i | i | i | i | -15*
Cc1ccccc1OCC(=O)N/N=C1\SCC(=O)N1Cc1ccccc1 | i | i | i | i | i | -0.88
CCOCCCNCc1cc(Br)ccc1OCc1ccccc1 | i | i | i | -6* | i | -3.5
COC(=O)c1cccc(NC(=S)Nc2cccc(Cl)c2Cl)c1 | i | i | i | -6* | i | 0.07
Cc1ccccc1C(=O)c1cccn1CC(=O)NCC(C)c1ccccc1 (stereo unspecified) | i | i | i | i | i | -6.4*
O=C(NNC(=S)NC(=O)c1sc2ccccc2c1Cl)c1ccc(Cl)cc1 | i | i | 56* | i | i | 0.21
COc1cc(C(=O)NC(C)c2ccc3ccccc3c2)cc(Cl)c1O (stereo unspecified) | i | i | i | i | i | 0.84
Cn1c(N2CCN(C(=O)Nc3ccc(F)cc3)CC2)nc2ccccc21 | i | 88* | i | i | i | 0.73
CCOc1nc(S(=O)(=O)c2ccc(C)cc2)c(Cl)s1 | i | i | i | i | i | 1.8
COc1ccc(NS(=O)(=O)c2ccc3c(c2)NC(=O)CO3)c(OC)c1 | i | i | i | i | i | 0.46
NC(=Nc1ccccc1)Nc1ccccc1 | i | 134* | i | i | i | -0.42
SMILES | TRPC6 inhibitor | TRPC4 act | TRPC4 potent | TRPC4 block | TRPC6 act | Kir21 inh
CCOc1ccc(C(=O)Nc2ccc(C(=O)N3CCOCC3)cc2)c(OCC)c1 | i | i | i | i | i | 0.62
CN(CCN1CCOCC1)C(=O)CC1C(=O)NCCN1Cc1ccccc1C(F)(F)F (stereo unspecified) | i | i | i | i | i | -0.01
Cc1ccccc1Nc1c(-c2ccc(N3CCOCC3)cc2)nc2cnccn12 | i | i | i | i | i | 0.97
Cc1cc(C=O)c(C)n1-c1ccc(NC2CCCC2)c([N+](=O)[O-])c1 | i | i | 13* | i | i | 0.74
CC(=O)N1N=C(c2ccco2)CC1c1ccc(Cl)o1 (stereo unspecified) | i | i | i | i | i | 0.06
COc1ccc(/C=C(\NC(=O)c2ccc(C)cc2)C(=O)Nc2ccc(C(=O)O)cc2)cc1 | i | i | i | i | i | -0.22
CCOC(=O)C1(Cc2cccc(OC)c2)CCN(Cc2cnc(SC)nc2)CC1 | i | i | i | -5* | i | -0.94
CCOc1cc(N2CCOCC2)c(OCC)cc1NC(=O)CC12CC3CC(CC(C3)C1)C2 | i | i | 10* | i | i | 1.2
Cc1ccc(-n2cccn2)c(CN2CCCC(C(=O)c3sccc3C)C2)c1 (stereo unspecified) | i | i | i | i | i | -4.5*
O=C(CSc1ccc(Cl)cc1)N1N=CCC1c1ccccc1 (stereo unspecified) | i | i | i | i | i | -6.1*
COc1ccc(C)cc1NC(=O)n1ncc2cc(Cl)ccc21 | i | i | i | i | i | -2
CCOC(=O)C1CCCN(CC(=O)c2ccc(F)cc2)C1 (stereo unspecified) | i | 81* | i | i | i | 0.28
COc1ccc(C(=O)OC(C)C(=O)NC(C)CCc2ccccc2)c(OC)c1 (stereo unspecified) | i | i | i | i | i | -1.4
COc1ccc(N2CCN(CCCNC(=O)c3ccc(CS(=O)(=O)c4ccc(OC)cc4)o3)CC2)cc1 | i | i | i | -6* | i | -2.3
O=C(NCCCN1CCOCC1)c1ccc(Sc2ccc(F)cc2)c([N+](=O)[O-])c1 | i | i | i | i | i | -0.53
Cc1ccc(OCCn2ccnc2)c([N+](=O)[O-])c1 | i | i | i | i | i | 0
N#CCn1c(CCl)nc2ccccc2c1=O | i | i | i | i | i | -0.86
O=C(CCC(=O)N1CCCC(Nc2ccccc2)C1)c1ccc(F)cc1 (stereo unspecified) | i | i | i | i | i | -1.2
COc1ccc(C(=O)NC(=S)NNC(=O)c2c(-c3ccccc3)noc2C)cc1OC | i | 85* | i | i | i | 0.71
COc1ccc(C(=O)CN2C(=O)C(C)(C)Oc3ccc(C(=O)N4CCCCCC4)cc32)cc1 | i | i | i | i | i | 0.24
CN(C)CCCNc1oc(-c2ccccc2)nc1C#N | i | i | i | i | i | 1.2
Cc1cc(OCc2cn3cccnc3n2)ccc1Cl | i | i | i | i | i | -1.6
Nc1[nH][nH]c(=O)c1N=Nc1cccc(Cl)c1 | i | i | 10* | i | i | 0.46
